Only some compounds are listed: those with a hit (about 2.3% of all), similar ones and a draw of the others.
TRPC6 inh: mouse TRPC6 channel inhibitors, primary screen, cell-based, HEK293, membrane potential dye; ACh-evoked depolarization; stronger effect = lower value; B-score at 10 µM; hit rate 1.1% among 310,000; AID 2553, 2010;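 active = B-score under library mean minus 3 SD, initial fluorescence not abnormally high, positive integrated signal ratio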;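 note: B-score derived from integrated fluorescence ratio over the kinetic read; more negative B-score means stronger inhibition of depolarization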
TRPC4 act: activators of mouse TRPC4 channel, primary screen, Fluo4 calcium, HEK293 TRPC4beta/mu-opioid cells; Short transient receptor potential channel 4 (Mus musculus), Q9QUQ5; Fluo4 calcium fluorescence; stronger effect = higher value; B-score at 10 µM; hit rate 0.49% among 310,000; AID 2237, 2010;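 active = B-score above 5 SD of library B-scores, and initial fluorescence ratio not above library mean plus 5 SD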;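 note: positive B-score marks a calcium rise read as TRPC4 activation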
Target sequence (Q9QUQ5 whole entry, looked up): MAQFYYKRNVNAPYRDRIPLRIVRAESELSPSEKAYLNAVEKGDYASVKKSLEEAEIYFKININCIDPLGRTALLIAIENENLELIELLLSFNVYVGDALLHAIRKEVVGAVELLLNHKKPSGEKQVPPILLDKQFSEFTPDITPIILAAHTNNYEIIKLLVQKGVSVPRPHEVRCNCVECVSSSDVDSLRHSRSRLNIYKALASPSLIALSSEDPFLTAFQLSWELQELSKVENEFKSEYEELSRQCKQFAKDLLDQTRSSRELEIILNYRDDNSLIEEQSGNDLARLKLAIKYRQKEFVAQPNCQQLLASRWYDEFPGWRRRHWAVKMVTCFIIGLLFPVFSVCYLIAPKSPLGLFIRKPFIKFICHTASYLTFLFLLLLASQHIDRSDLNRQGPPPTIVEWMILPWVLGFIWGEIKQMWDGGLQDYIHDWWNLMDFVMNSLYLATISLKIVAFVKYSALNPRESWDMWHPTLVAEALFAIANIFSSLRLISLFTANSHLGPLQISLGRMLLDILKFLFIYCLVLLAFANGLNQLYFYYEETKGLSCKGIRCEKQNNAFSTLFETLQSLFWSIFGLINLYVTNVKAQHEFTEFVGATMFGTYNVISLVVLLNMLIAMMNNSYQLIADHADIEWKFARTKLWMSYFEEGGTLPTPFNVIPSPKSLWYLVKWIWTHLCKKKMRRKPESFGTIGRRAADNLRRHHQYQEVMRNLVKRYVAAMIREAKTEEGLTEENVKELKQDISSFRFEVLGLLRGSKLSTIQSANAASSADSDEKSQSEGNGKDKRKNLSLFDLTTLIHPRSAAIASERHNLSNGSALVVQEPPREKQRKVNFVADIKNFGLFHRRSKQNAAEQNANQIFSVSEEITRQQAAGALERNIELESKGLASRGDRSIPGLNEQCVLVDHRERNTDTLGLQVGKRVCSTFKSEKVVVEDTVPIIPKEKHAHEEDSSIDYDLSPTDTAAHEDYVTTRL
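Incubation: 45 min room-temperature Fluo4 loading, 110 s read / System: HEK293 cells stably co-expressing mouse TRPC4beta and mu-opioid receptor / Signal: Fluo4 fluorescence, kinetic / Control set: buffer (low) and maximal DAMGO (high) / Measure: integrated baseline-normalised fluorescence ratio, converted to per-well B score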
TRPC4 inh: inhibitors of mouse TRPC4 channel, primary screen, Fluo4 calcium, HEK293 TRPC4beta/mu-opioid cells; Short transient receptor potential channel 4 (Mus musculus), Q9QUQ5; DAMGO-evoked Fluo4 calcium flux; stronger effect = lower value; B-score at 10 µM; hit rate 0.39% among 300,000; AID 2247, 2010;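 active = B-score over 3 SD under the library average, no early fluorescence shift, positive overall ratio signal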
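Assay system: HEK293 cells with stable TRPC4beta plus mu-opioid receptor expression. Dosing: single dose. Measured by: Fluo4 Ca2+ flux fluorescence. Also added: DAMGO in two steps, submaximal then maximal. Read-out: B score from integrated Fluo4 fluorescence ratio.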
TRPC6 act: mouse TRPC6 channel activators, primary screen, cell-based, HEK293, membrane potential dye | Short transient receptor potential channel 6 (Mus musculus), Q61143 | HEK293-TRPC6 membrane potential dye fluorescence; stronger effect = higher value | B-score at 10 µM | hit rate 0.13% among 310,000 | AID 2550, 2010;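 active = B-score of the integrated fluorescence ratio above library mean plus 3 SD, and starting fluorescence ratio within library mean plus 5 SD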;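 note: higher score means more depolarization so channel activation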
TRPC4 PAM: positive allosteric modulators of TRPC4, primary screen, cell-based, mouse TRPC4beta, HEK293 mu-opioid, Fluo-4 calcium; Short transient receptor potential channel 4 (Mus musculus), Q9QUQ5; DAMGO EC20, Fluo-4 Ca2+ flux; stronger effect = higher value; B-score at 10 µM; hit rate 0.42% among 310,000; AID 2227, 2009;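 active = B-score of calcium response area above 5 SD of library B-scores, with initial fluorescence ratio within 5 SD of library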;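 note: B-score of integrated fluorescence ratio over time as area under calcium response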
HEK293 MPD ctr: parental HEK293 membrane potential modulation, confirmation, counter-screen for TRPC6 modulator project, cell-based. membrane potential dye fluorescence. membrane potential signal change, % at 10 µM. shares compounds with TRPC6 inh. hit rate 51% among 2,400;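 active = membrane potential signal moves up or down beyond 5 SD from buffer-only wells, on both duplicate plates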
HEK293 MPD ctr 2: second counter-screen for TRPC6 modulators: effect in parental HEK293 cells; shares compounds with TRPC6 inh; membrane potential dye fluorescence; after compound, maximal acetylcholine stimulation; inhibition, % at 10 µM; hit rate 14% among 2,400; AID 488926;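 active = membrane potential signal drops by more than 5 SD from the mean control signal, in both duplicate plates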;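 note: plate controls were acetylcholine ECmax control wells for no effect and buffer only wells for full effect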
TRPC4 ctr mod: TRPC4 modulation by TRPC6 hit compounds, confirmation, selectivity assay for TRPC6 modulator project, cell-based, HEK293 TRPC4/mu-opioid, membrane potential dye, mouse; shares compounds with TRPC6 inh; membrane potential fluorescence; percent change from control (negative = decrease, positive = increase), % at 10 µM; hit rate 69% among 2,400;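 active = membrane potential signal moved up or down beyond 5 SD of buffer control wells, in both duplicate plates, actives on both sides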;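 note: plate controls were assay buffer wells for no effect and DAMGO maximal-effect wells for full effect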
TRPC4 ctr inh 2: second check of whether TRPC6 modulators also affect mouse TRPC4; shares compounds with TRPC6 inh; HEK293 TRPC4/mu-opioid, membrane potential dye fluorescence; stimulated with maximal-effect DAMGO; inhibition, % at 10 µM; hit rate 55% among 2,400;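 active = drop in membrane potential signal beyond 5 SD of the control wells in both duplicate plates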;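 note: TRPC4 counter screen for TRPC6 hits run under conditions tuned for TRPC6 not TRPC4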
TRPC6 inh conf: mouse TRPC6 channel inhibitors, confirmation, HEK293 cells, membrane potential dye, duplicate; shares compounds with TRPC6 inh; ACh-evoked depolarization; inhibition, % at 10 µM; hit rate 43% among 3,300;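 active = fluorescence ratio falls more than 5 SD below the full-stimulation control mean, in both duplicate runs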;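 note: integrated fluorescence ratio of peak minus minimum over baseline after agonist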
TRPC6 act confirm: mouse TRPC6 channel activators, confirmation, HEK293 cells, membrane potential dye, duplicate; shares compounds with TRPC6 inh; HEK293-TRPC6 membrane potential dye fluorescence, FDSS; activation, % at 10 µM; hit rate 11% among 2,800;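 active = ratio signal rise beyond 5 SD above unstimulated control wells' mean, seen in both duplicate runs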;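 note: plate controls were buffer EC0 wells for no effect and acetylcholine ECmax response for full effect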
* hit, by the source's call; i = inactive; . = no result shown.

SMILES	TRPC6 inh	TRPC4 act	TRPC4 inh	TRPC6 act	TRPC4 PAM	HEK293 MPD ctr	HEK293 MPD ctr 2	TRPC4 ctr mod	TRPC4 ctr inh 2	TRPC6 inh conf	TRPC6 act confirm
CCOC(=O)c1c(-c2ccccc2)csc1NC(=O)/C(C#N)=C/c1ccc(O)c(OC)c1	i	i	i	35.3*	i	438.0%*	i	91.5%*	i	i	129.0%*
CCn1cnc2c(oc3ccccc32)c1=O	i	i	i	i	i	.	.	.	.	.	.
CCOC(=O)c1cnc2c(Cl)cccc2c1NCCCN1CCOCC1	-6.34*	i	i	i	i	-187.0%*	i	-30.5%*	38.0%*	44.0%*	i
CC1=NOC(=O)/C1=C/c1ccc(N(C)C)cc1	i	i	i	i	i	.	.	.	.	.	.
CCOc1ccccc1NC=C1C(=O)OC2(CCCCC2)OC1=O	i	i	i	i	i	.	.	.	.	.	.
CN1CCN(c2nc3c(c(=O)[nH]c(=O)n3C)n2CCCSc2ncccn2)CC1	-5.9*	i	i	i	i	-166.0%*	i	-30.0%*	i	i	i
CC(C)CCNC(=S)Nc1ccc2nc3n(c(=O)c2c1)CCCCC3	-5.17*	i	i	i	i	i	i	i	i	i	i
COc1ccccc1C(=O)NNC(=O)CCC(=O)NCc1ccccc1	i	i	i	i	i	.	.	.	.	.	.
CN(C)c1ccc(Nc2nc(N)c3ccccc3n2)cc1	-7.33*	i	i	i	i	-181.5%*	89.5%*	-45.0%*	86.0%*	84.5%*	i
O=C(Nc1ccccc1)C1=C[C@H](c2ccc(C(F)(F)F)cc2)C[C@H](OCc2ccc(CO)cc2)O1	i	i	i	i	i	.	.	.	.	.	.
CCOC(=O)N1CCN(Cc2nc3cc(NC(=O)c4cccs4)ccc3n2CC)CC1	i	i	i	i	i	.	.	.	.	.	.
CCCCC(CC)Cn1c(N)c(C#N)c2nc3ccccc3nc21 (stereo unspecified)	-6.02*	i	i	i	i	i	i	i	i	i	i
O=C(Nc1cccc2ncccc12)c1cccc(F)c1	i	i	i	i	i	.	.	.	.	.	.
Cc1cc(N2CCOCC2)ccc1/C=C\[N+](=O)[O-]	i	i	i	15*	i	260.5%*	i	32.5%*	i	i	79.0%*

Screening data from PubChem BioAssay.
